A short description of data set [1]: Cytotoxicity against human HuH7 cells after 2 days by XTT assay. Format: cell-based, Huh-7. Put shortly:
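Huh-7 cells seeded at 2 × 10⁴/well and allowed to attach 6-8 h, then exposed to 200, 100, 50, 10 and 1 μg/mL compound, DMSO control, 2 days at 37 °C. XTT reagent added for 4 h at 37 °C; absorbance read at 450-500 nm.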
Background: Tetrazolium assays rely on reduction of a dye to a coloured formazan, in cell work by metabolically active cells.

The nature of data set [2]: Cytotoxicity against human HuH7 cells assessed as incorporation of [3H]thymidine into DNA after 2 days by scintillation counting. Format: cell-based, Huh-7. Put shortly: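 Huh-7 cells plated at 1 × 10⁴/well, compounds at 200, 100, 50, 10 and 1 μg/mL in triplicate, DMSO control, 2 days at 37 °C. Pulsed with 0.5 μCi/well [³H]-thymidine for 12-18 h, harvested onto filters, and incorporated DNA label counted by liquid scintillation.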

Data set [3] relates to Mycobacterium tuberculosis. As to the kind of experiment: Antimycobacterial activity against Mycobacterium tuberculosis H37Ra at 100 ug/ml after 6 days by microplate alamar blue assay. Format: functional. The settings on record: 144 h. Summed up: (§1)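 H37Ra from frozen inoculum, 2.5 × 10⁵ CFU/mL final, in 7H9GC medium; compounds from 10 mg/mL DMSO stock tested at 100, 50, 25, 10, 5 and 1 μg/mL in triplicate, run twice. Incubated 6 days, then alamar blue plus Tween 80 added, read after 24 h visually and by fluorescence. Percent inhibition against bacteria-only and medium-only wells; MIC50 is the lowest concentration giving ~50% inhibition.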
A general note: Alamar Blue is a resazurin reagent that responds to reducing activity.

For data set [4], the system named is Mycobacterium tuberculosis. Briefly: Antimycobacterial activity against Mycobacterium tuberculosis H37Ra after 6 days by microplate alamar blue assay. Format: functional. The settings on record: 144 h. Summed up:
as §1

Data set [5] relates to Mycobacterium tuberculosis. As to the kind of experiment: Antimycobacterial activity against Mycobacterium tuberculosis H37Ra at 50 ug/ml after 6 days by microplate alamar blue assay. As to conditions: 144 h. Format: functional. Summed up:
as §1

Data set [6] has as its system Mycobacterium tuberculosis. Briefly: Antimycobacterial activity against Mycobacterium tuberculosis H37Ra at 25 ug/ml after 6 days by microplate alamar blue assay. As to conditions: 144 h. Format: functional. Put shortly: as §1
In data set [7] the test system is Mycobacterium tuberculosis. Briefly: Antimycobacterial activity against Mycobacterium tuberculosis H37Ra at 5 ug/ml after 6 days by microplate alamar blue assay. Format: functional. As to conditions: 144 h. Summed up: as §1
Data set [8] deals with Mycobacterium tuberculosis. Briefly: Antimycobacterial activity against Mycobacterium tuberculosis H37Ra at 25 ug/ml after 4 days. Format: functional. Summed up:
(§2)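 THP-1 cells, 2 × 10⁵/well, differentiated 3 days with 100 nM PMA, then infected 3 h with ~10⁷ CFU H37Ra. Non-phagocytosed bacteria removed. Compounds at 25, 10, 5 or 1 μg/mL in triplicate, rifampicin or isoniazid controls at 2.5 μg/mL, 4 days. Lysates plated in serial dilution on 7H11, colonies counted at 2-3 weeks. Percent CFU reduction versus untreated control; run twice.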

The test system of data set [9] is Mycobacterium tuberculosis. As to the kind of experiment: Antimycobacterial activity against Mycobacterium tuberculosis H37Ra at 10 ug/ml after 4 days. Format: functional. Summed up: as §2
Data set [10] concerns Mycobacterium tuberculosis. Briefly: Antimycobacterial activity against Mycobacterium tuberculosis H37Ra at 5 to 10 ug/ml after 6 days by microplate alamar blue assay. Format: functional. Summed up:
as §1

For data set [11], the system named is Mycobacterium tuberculosis. Briefly: Antimycobacterial activity against Mycobacterium tuberculosis H37Ra at 1 ug/ml after 6 days by microplate alamar blue assay. Format: functional. As to conditions: 144 h. Summed up: as §1
Data set [12] has as its system Mycobacterium tuberculosis. Briefly: Antimycobacterial activity against Mycobacterium tuberculosis H37Ra at 2.5 ug/ml after 4 days. Format: functional. Summed up:
as §2

In data set [13] the test system is Mycobacterium tuberculosis. As to the kind of experiment: Antimycobacterial activity against Mycobacterium tuberculosis H37Ra at 10 ug/ml after 6 days by microplate alamar blue assay. Format: functional. As to conditions: 144 h. Summed up:
as §1

≈ marks a conversion by molar mass, not a printed value.

In general, CC50 refers to the concentration giving 50% cytotoxicity. By inhibition is commonly meant the change of the read-out against control, counted positive when it falls. `O=c1[nH]c(=O)n([C@H]2C[C@@H](I)[C@@H](CO)O2)cc1F`: the cytotoxic concentration (CC50) at 48 h in [1] and in data set [2] was greater than 100 µg/mL throughout. In data set [3], this molecule displayed an inhibition at 100 µg/mL of 40%.

Broadly, the MIC50 is an inhibitory concentration at the 50% level, which refers to growth in some studies and to a panel of isolates in others. Higher therefore signals lower susceptibility. With `Cc1cn([C@@H]2O[C@H](CO)[C@H](O)[C@H]2Br)c(=O)[nH]c1=O`, the MIC50 in [4] stood at 25 µg/mL (≈ 77.9 µM). Besides, the CC50 at 48 h in data set [1] and in data set [2] was greater than 100 µg/mL each time. Besides, at 100 µg/mL the inhibition in [3] was 80%. The molecule also registered an inhibition at 50 µg/mL in data set [5] of 60%.

For `N[C@@H]1CONC1=O` [CYCLOSERINE], the inhibition at 25 µg/mL in data set [6] is 80%. In [7], testing at 5 µg/mL gave an inhibition of 50%. Also, the MIC50 in data set [4] amounted to 5 µg/mL (≈ 49 µM). The molecule also yielded an inhibition at 50 µg/mL in [5] of 100%.

`Cc1cn([C@H]2C[C@H](Cl)[C@@H](CO)O2)c(=O)[nH]c1=O` gave an MIC50 in data set [4] of 50 µg/mL (≈ 192 µM). Also, the CC50 at 48 h in [1] and in data set [2] was greater than 100 µg/mL in each case. The molecule further had an inhibition at 100 µg/mL in [3] of 68%. This molecule had an inhibition at 50 µg/mL in [5] of 50%.

For `O=c1ccn([C@@H]2O[C@H](CO)[C@@H](Br)[C@@H]2O)c(=O)[nH]1`, the CC50 at 48 h in data set [1] and in data set [2] was greater than 100 µg/mL each time. Besides, at 100 µg/mL the inhibition in data set [3] was 24%.

Consider `Cc1cn([C@H]2C[C@H](I)[C@@H](CO)O2)c(=O)[nH]c1=O`, for which the CC50 at 48 h in data set [1] and in data set [2] was greater than 100 µg/mL throughout. The molecule also gave an inhibition at 100 µg/mL in [3] of 0%.

On to `O=c1ccn([C@@H]2O[C@H](CO)[C@H](O)[C@H]2Br)c(=O)[nH]1`, for which the CC50 at 48 h in data set [1] and in data set [2] was greater than 100 µg/mL throughout. In [3], this molecule returned an inhibition at 100 µg/mL of 0%.

As to `O=c1[nH]c(=O)n([C@H]2C[C@H](Cl)[C@@H](CO)O2)cc1F`, the CC50 at 48 h in [1] and in data set [2] was greater than 100 µg/mL throughout. The same molecule came in with an inhibition at 100 µg/mL in data set [3] of 40%.

For the molecule `Cc1cn([C@H]2C[C@H](Br)[C@@H](CO)O2)c(=O)[nH]c1=O`, the MIC50 in data set [4] amounted to 5 µg/mL (≈ 16.4 µM). The Activity in data set [8] was 90%; in data set [9] it was 50%. Besides, the CC50 at 48 h in [1] and in data set [2] was greater than 100 µg/mL in each case. Also, in [3], the inhibition at 100 µg/mL stood at 100%. In data set [5], this molecule yielded an inhibition at 50 µg/mL of 82%. For the same molecule, the “inhibition (INH)” value in data set [10] turned out to be 5%.

Turning to `Cc1cn([C@H]2C[C@H](F)[C@@H](CO)O2)c(=O)[nH]c1=O` [ALOVUDINE], in [3], the inhibition at 100 µg/mL was 0%.

In data set [6], `O=c1[nH]c(=O)n([C@@H]2O[C@H](CO)[C@H](O)[C@H]2Br)cc1F` had an inhibition at 25 µg/mL of 50%. In addition, the CC50 at 48 h in [1] and in data set [2] was greater than 100 µg/mL each time. In data set [3], this molecule gave an inhibition at 100 µg/mL of 0%.

Consider `O=c1[nH]c(=O)n([C@@H]2O[C@H](CO)[C@@H](Br)[C@@H]2O)cc1F`, for which the inhibition at 25 µg/mL in data set [6] is 50%. In data set [4], this molecule registered an MIC50 of 25 µg/mL (≈ 76.9 µM). Moreover, the CC50 at 48 h in [1] and in [2] was greater than 100 µg/mL in each case. Also, the inhibition at 100 µg/mL in data set [3] came to 91%.

In the case of `NNC(=O)c1ccncc1` [ISONIAZID], in [11], the inhibition at 1 µg/mL was found to be 100%. For the same molecule, in [4], the MIC50 was less than 1 µg/mL. Moreover, the Activity in data set [12] is reported as greater than 98%.

On to `O=c1[nH]c(=O)n([C@H]2C[C@@H](Cl)[C@@H](CO)O2)cc1F`, for which, in data set [6], the inhibition at 25 µg/mL stood at 40%. In [4], this molecule gave an MIC50 of 25 µg/mL (≈ 94.5 µM). Moreover, the CC50 at 48 h in data set [1] and in data set [2] was greater than 100 µg/mL each time. Further, 100 µg/mL produced 90% inhibition in data set [3]. In addition, 50 µg/mL produced 60% inhibition in data set [5].

Consider `O=c1[nH]c(=O)n([C@H]2C[C@H](F)[C@@H](CO)O2)cc1F`, for which the inhibition at 100 µg/mL in data set [3] turned out to be 0%.

Take `Cc1cn([C@@H]2O[C@H](CO)[C@@H](Br)[C@@H]2O)c(=O)[nH]c1=O`: in data set [13], the inhibition at 10 µg/mL was 75%. The molecule also gave an inhibition at 1 µg/mL in data set [11] of 50%. The molecule further registered an MIC50 in data set [4] of 1 µg/mL (≈ 3.11 µM). In addition, the values for the Activity in [8] and in data set [9] were greater than 90% and 80%, respectively. In addition, the CC50 at 48 h in data set [1] and in data set [2] was greater than 100 µg/mL each time. The same molecule registered an inhibition at 100 µg/mL in [3] of 50%.

As for `O=c1[nH]c(=O)n([C@H]2C[C@H](I)[C@@H](CO)O2)cc1F`, the CC50 at 48 h in data set [1] and in [2] was greater than 100 µg/mL each time. In [3], the inhibition at 100 µg/mL stood at 32%.

Consider `O=c1[nH]c(=O)n([C@H]2C[C@@H](Br)[C@@H](CO)O2)cc1F`, for which, in data set [6], the inhibition at 25 µg/mL came to 40%. Moreover, the MIC50 in [4] turned out to be 25 µg/mL (≈ 80.9 µM). In addition, the CC50 at 48 h in data set [1] and in [2] was greater than 100 µg/mL in each case. The molecule also had an inhibition at 100 µg/mL in data set [3] of 100%. For the same molecule, the inhibition at 50 µg/mL in data set [5] was found to be 63%.

`O=c1[nH]c(=O)n([C@H]2C[C@H](Br)[C@@H](CO)O2)cc1F`: the MIC50 in data set [4] came to 50 µg/mL (≈ 162 µM). The CC50 at 48 h in data set [1] and in data set [2] was greater than 100 µg/mL throughout. The molecule also displayed an inhibition at 100 µg/mL in [3] of 80%. The same molecule came in with an inhibition at 50 µg/mL in data set [5] of 50%.

On to `CO[C@H]1/C=C/O[C@@]2(C)Oc3c(C)c(O)c4c(O)c(c(/C=N/N5CCN(C)CC5)c(O)c4c3C2=O)NC(=O)/C(C)=C\C=C\[C@H](C)[C@H](O)[C@@H](C)[C@@H](O)[C@@H](C)[C@H](OC(C)=O)[C@@H]1C` [RIFAMPIN], for which the MIC50 in [4] is less than 0.5 µg/mL. In addition, the Activity in data set [12] is given as greater than 98%.

The values are drawn from ChEMBL document CHEMBL1157790, “3'-bromo analogues of pyrimidine nucleosides as a new class of potent inhibitors of Mycobacterium tuberculosis” (J Med Chem, 2010).
